An excerpt weighted towards active compounds, which were near 0.74% of everything screened.
ARFGAP1 inhibitor = inhibits rat ARF GTPase activating protein 1; Q62848; Arfgap1-stimulated ARF1 GTP hydrolysis, GDP FP detection; inhibition, % at 16.5 µM; 360,000 compounds, 0.26% hits; AID 651572;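 active = inhibition above a per-plate limit, mean inhibition of low control wells plus 3 SD, cut at about 25% in these data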;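 note: 0% = DMSO wells with enzyme and 100% = wells lacking Arfgap1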
Target sequence (Q62848 1-136 limits assumed): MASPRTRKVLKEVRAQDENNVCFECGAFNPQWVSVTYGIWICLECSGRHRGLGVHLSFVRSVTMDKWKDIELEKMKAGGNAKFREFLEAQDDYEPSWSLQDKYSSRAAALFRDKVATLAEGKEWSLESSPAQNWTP
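system = rat Arfgap1 catalytic domain, aa 1-136 | technique = FP, GDP Alexa 633 tracer displaced from anti-GDP antibody, 620/688 nm | compound = one concentration, 16.5 µM, DMSO 1.26% | medium = HEPES-based buffer, pH 7.5 | timing = compound-enzyme preincubation 20 min, reaction 120 min, detection 60 min, 25 °C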
DDE Tn7 FP inh = disrupts Tn7 cyclic peptide binding to fibrin D-Dimer-E complex; FP displacement of FITC-Tn7 peptide from fibrin DD(E); 0% = median of compound wells per plate; inhibition, % at 8.3 µM; 370,000 compounds, 0.13% hits; P02675;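 active = inhibition above the mean of compounds falling within the control limits plus 3 SD of them, cut at about 14% in these data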;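 note: 0% = plate median of compound wells and 100% = 10 µM Aha-Tn7 peptide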
Target sequence (P02675 whole entry, looked up): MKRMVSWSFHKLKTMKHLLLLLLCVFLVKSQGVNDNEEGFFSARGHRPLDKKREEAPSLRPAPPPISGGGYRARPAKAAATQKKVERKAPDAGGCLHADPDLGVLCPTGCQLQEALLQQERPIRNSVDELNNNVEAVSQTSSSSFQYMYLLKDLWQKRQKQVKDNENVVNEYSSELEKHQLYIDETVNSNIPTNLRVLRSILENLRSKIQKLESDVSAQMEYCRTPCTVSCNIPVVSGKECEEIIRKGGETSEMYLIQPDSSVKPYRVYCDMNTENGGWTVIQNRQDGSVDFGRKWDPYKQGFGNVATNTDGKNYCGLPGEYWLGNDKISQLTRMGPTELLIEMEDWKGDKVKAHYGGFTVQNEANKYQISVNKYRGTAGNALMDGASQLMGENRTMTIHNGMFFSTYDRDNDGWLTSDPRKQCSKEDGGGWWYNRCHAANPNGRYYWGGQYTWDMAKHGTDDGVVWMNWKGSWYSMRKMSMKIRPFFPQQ
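Assay system: Human clot-derived fibrin DD(E) complex | Buffer or medium: Tris/NaCl/CaCl2 buffer, pH 7.8 | Repeats: One replicate per compound | Benchmarks: Aha-Tn7 high control | Measure: % inhibition scaled between sample-field median and high-control FP | Schedule: 10 min plus 3 h, room temperature | Signal: Fluorescence polarization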
DDE Tn6 FP inh = inhibitors of Tn6 peptide binding to human fibrin DD(E); 370,000 compounds, 0.21% hits; Fibrin DD(E) TRITC-Tn6 fluorescence polarization displacement; AID 720509; P02675; inhibition, % at 8.3 µM;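 active = inhibition above a per-campaign cutoff: mean of compounds within control limits plus 3 SD, cut at about 15% in these data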;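 note: 0% = median of all compound wells on the plate and 100% = blocking peptide control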
ASAP1 inh = ASAP1 ArfGAP inhibition; Q9ULH1; ASAP1-stimulated ARF1 GTP hydrolysis, GDP FP detection; inhibition, % at 16.5 µM; 360,000 compounds, 0.19% hits; in the data active = inhibition above about 25%;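 note: 0% = vehicle with enzyme and substrate and 100% = no enzyme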
ARFGAP1 inh conf = rat ARFGAP1 inhibition, confirmed; shares compounds with ARFGAP1 inhibitor; ARFGAP1-stimulated ARF1 GTP hydrolysis, GDP tracer FP; inhibition, % at 16.5 µM; 890 compounds, 30% hits;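 active = average inhibition over triplicates above the hit cutoff set in the earlier primary screen, cut at about 25% in these data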;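 note: 0% = Arfgap1 plus ARF1-GTP with DMSO and 100% = wells lacking Arfgap1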
Active calls of the source: *; / = not tested or not shown; + = active, no number.

SMILES	ARFGAP1 inhibitor	DDE Tn7 FP inh	DDE Tn6 FP inh	ASAP1 inh	ARFGAP1 inh conf
COC1=CC(=O)c2c(ccc3ncnc(N)c23)C1=O	14	-6	4	23	/
COc1ccc(NC(=O)COC(=O)c2c3c(nc4ccccc24)CCCC3)cc1Cl	27*	-3	-1	0	14
CC(C)N(C(=O)NC(=O)Nc1ccc(S(=O)(=O)N2CCCC2)cc1)S(C)(=O)=O	36*	8	-8	17	14
O=C(NNC(=O)c1cccc(S(=O)(=O)N2CCN(c3ccccc3)CC2)c1)c1ccc(Cl)cc1	25*	-5	2	-10	4
CCOC(=O)Cc1csc(N/C(=N/S(=O)(=O)c2ccc(F)cc2F)c2ccccc2)n1	+	-2	-5	13	5
Cc1c(NC(=O)C2CCCN(S(=O)(=O)c3ccccc3[N+](=O)[O-])C2)c(=O)n(-c2ccccc2)n1C (stereo unspecified)	/	1	-2	/	/
COc1ccc(C2C(O)C(c3c[nH]c4ccccc34)=NN2C(=O)CCl)cc1 (stereo unspecified)	26*	3	6	16	9
O=C(Nc1ccncc1)c1cn(-c2ccccc2)nc1-c1cccs1	26*	2	-7	12	13
O=C(NCC1CCCO1)c1cccc(C(=O)NCC2CCCO2)c1 (stereo unspecified)	-1	6	5	-2	/
CC1C(=O)N2CCCc3cc(NC(=O)C(=O)NCc4cccnc4)cc1c32 (stereo unspecified)	27*	4	3	-6	-3
CCCCCn1c(=O)[nH]c2cc(C(=O)NCCCN3CCCCC3)ccc2c1=O	13	3	-6	-8	/
O=C(NCc1csc(-c2cccs2)n1)Nc1cccc(Cl)c1	26*	-1	-13	2	6
COc1ccc(NC(=O)C2CCCN(S(=O)(=O)c3ccc4c(c3)CC(C)N4C(C)=O)C2)cc1 (stereo unspecified)	26*	3	-5	-2	1
COc1ccc(-c2c(-c3ccc(OCC(=O)NN)cc3O)n[nH]c2C(F)(F)F)cc1	32*	-3	-5	25	24
COC(=O)C1=C(C)NC(=O)NC1c1ccc2c(c1)OCO2 (stereo unspecified)	-7	-1	-10	-3	/
Cc1ccc2c(c1)C1CS(=O)(=O)N(CCc3ccccc3)C(=O)N1C2 (stereo unspecified)	/	-3	-3	/	/
COc1ccc(S(=O)(=O)N(C)CC(=O)NCc2ccc3c(c2)OCO3)cc1	-13	3	7	0	/
COc1ccc(NC(=O)c2cc(-c3cc(Cl)ccc3OC)n[nH]2)cc1OC	28*	-4	-9	11	22
c1ccc(CCn2cnc3ccccc32)cc1	26*	-5	-3	-7	8
Cc1ccc(N(CC2CO2)S(=O)(=O)c2ccc(C)cc2)cc1 (stereo unspecified)	2	-1	-5	-13	/
Cc1cccc(-c2cccc3c4c([nH]c23)[C@@H]2C[C@H](N(C)C(=O)Nc3ccccc3)[C@H]([C@H](C)O)C(=O)N2CC4)c1	/	-9	1	/	/
Cc1cccc(NC(=O)CCN2CCC(C)CC2)c1	27*	4	-9	5	-5
CCCOc1ccc(C(=O)Nc2ccc(S(=O)(=O)N3C[C@@H]4C[C@@H](C3)c3cccc(=O)n3C4)cc2)cc1	25*	-2	-7	-14	3
CC(C)C[C@H](NC(C)(C)C(=O)NC1CCCCC1)C(=O)NCC(c1ccccc1)c1ccccc1	/	-5	1	/	/
CC(NC(=O)/C(C#N)=C/c1cn[nH]c1-c1ccccc1)c1ccccc1 (stereo unspecified)	-12	-2	-7	5	/
SMILES	ARFGAP1 inhibitor	DDE Tn7 FP inh	DDE Tn6 FP inh	ASAP1 inh	ARFGAP1 inh conf
Cc1cc(OCC(=O)Nc2cccnc2)c2c(C)c(C)c(=O)oc2c1	29*	1	-1	20	30*
CCCOc1ccc(/C=N/NC(=O)c2ccc(Cn3cc([N+](=O)[O-])cn3)o2)cc1	26*	2	10	23	33*
Cc1[nH]c2ccccc2c1CC(=O)Nc1ccc(Nc2cccnc2)c(-c2cc(F)cc(F)c2)c1	26*	-5	-13	7	18
O=C(Nc1ccc(Cc2ccncc2)cc1)c1cccc([N+](=O)[O-])c1	-8	-6	-2	8	/
O=C(Nc1cccc(-c2cc3ccccc3oc2=O)c1)c1ccc(Br)o1	27*	8	0	12	15
COc1cccc(C(C(=O)NC2CCCCC2)N(Cc2ccco2)C(=O)c2ccccn2)c1 (stereo unspecified)	2	4	7	8	/
NS(=O)(=O)c1ccc(CCNC(=O)CNS(=O)(=O)c2cccc(Br)c2)cc1	28*	1	3	3	-2
Cc1ccc(C(=O)Nc2ccc(S(=O)(=O)N3CCCC3)cc2)o1	26*	1	-5	-1	-1
COc1ccc(S(=O)(=O)NCC2CCC(C(=O)N3CCC4(CC3)OCCO4)CC2)cc1 (stereo unspecified)	35*	1	2	0	-7
NS(=O)(=O)c1ccc(CNC(=S)NC2CCCC2)cc1	29*	-2	-4	7	5
CCCCCCCCN1C(=O)N2Cc3cc(OC)ccc3C2CS1(=O)=O (stereo unspecified)	/	-10	2	/	/
COc1cc(/C=N/NC2=NCCCCC2)ccc1O	0	-4	1	18	/
COc1ccccc1-c1oc2ccccc2c1-c1ccc2cc[nH]c2c1	26*	5	7	10	12
COC(=O)c1c(NC(=O)C2CC=CCC2C(=O)O)sc(C(N)=O)c1C (stereo unspecified)	25*	-1	-6	2	4
CCc1cc(C(=O)NNC(=O)CCl)sc1C	25*	0	-5	-2	-5
O=C(CN1CCCc2ccccc21)NCc1ccccc1F	/	2	2	/	/
O=C1CSc2ccc(C(=O)Nc3cccc(S(=O)(=O)Nc4ccc(Br)cc4)c3)cc2N1	33*	-4	+	15	25*
Cc1ccc2nc(Nc3nc(CSc4nc5ccccc5s4)cc(=O)[nH]3)nc(C)c2c1	25*	-3	2	-2	-4
O=C(NCCCO)C(=O)Nc1cc2c3c(c1)CCC(=O)N3CCC2	27*	-5	-4	-2	0
CC(C)(C)NC(=O)C(c1cccnc1)N(C(=O)c1cnc[nH]1)c1ccc(C(C)(C)C)cc1 (stereo unspecified)	/	-2	4	/	/
CCOC(=O)[C@@]12CCCC3=C1N(CCC3)C(=O)[C@H]2CC(=O)NCc1ccc(C)o1	/	1	2	/	/
CCCCNC(=O)C[C@@H]1C(=O)N(Cc2ccc(OC)cc2)/C2=C/CCCCC[C@@]21C(=O)OCC	/	-8	-8	/	/
